ChEMBL document CHEMBL1157725 (Bioorg Med Chem, 2010)
The source made the active and inactive calls. The rule behind the calls is not given here.

Tests used:
[1] = tested on: MCF7; experiment: Antiproliferative activity against human MCF7 cells after 24 hrs by SRB assay; format: functional, cell-based; conditions: MCF7, 24 h
In short: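 MCF-7 cells are grown for 24 h with or without drug, then for a further 48 h. Total cell protein is measured by sulforhodamine B staining, and the IC₅₀ is derived from it.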

[2] = Inhibition of tubulin polymerization by turbidimetry
In short: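 Tubulin at 10 µM (1.0 mg/mL). Polymerization followed turbidimetrically at 350 nm in temperature-controlled spectrophotometers.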

[3] = Displacement of [3H]colchicine from tubulin at 50 uM by turbidimetry; conditions: in the assay text read “by DEAE-cellulose filter method” for “by turbidimetry”
In short: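 Binding of [³H]colchicine to tubulin (1.0 µM, 0.1 mg/mL) is measured by the DEAE-cellulose filter method. The radioligand is at 5.0 µM and test agents at 5 or 50 µM. Each is run in triplicate.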

[4] = Inhibition of tubulin in rat A10 cells assessed as induction of cellular microtubule disassembly after 18 hrs by indirect immunofluorescence technique; format: cell-based; conditions: A10, 18 h
In short: (§1)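 A-10 cells plated on glass coverslips and treated with compound at varying concentrations for 18 h. After fixation, microtubules immunostained with a β-tubulin antibody (indirect immunofluorescence) and nuclei stained with DAPI. Read by fluorescence microscopy. Percentage of cellular microtubule loss estimated visually across the concentration range.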

[5] = tested on: A10; experiment: Inhibition of tubulin in rat A10 cells assessed as thinning of microtubule network at 20 uM after 18 hrs by fluorescence microscopy; format: cell-based; in short: as §1
[6] = tested on: CCRF-CEM; experiment: Growth inhibition of human CCRF-CEM cells after 48 hrs by SRB assay; format: functional
[7] = tested on: K562; experiment: Growth inhibition of human K562 cells after 48 hrs by SRB assay; format: functional; conditions: K562, 48 h
[8] = tested on: MOLT-4; experiment: Growth inhibition of human MOLT4 cells after 48 hrs by SRB assay; format: functional; conditions: MOLT-4, 48 h
[9] = Growth inhibition of human […] cells after 48 hrs by SRB assay; format: functional
[10] = tested on: SR; experiment: Growth inhibition of human SR cells after 48 hrs by SRB assay; format: functional
In short: (§2)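 NCI human tumor cell line panel. Cells exposed for 48 h to five concentrations in a 10-fold serial dilution. Growth inhibition read as total cell protein by sulforhodamine B staining. GI50 calculated from log dose–response curves.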

[11] = tested on: A549; experiment: Growth inhibition of human A549 cells after 48 hrs by SRB assay; format: functional; conditions: A549, 48 h
[12] = tested on: EKVX; experiment: Growth inhibition of human EKVX cells after 48 hrs by SRB assay; format: functional
[13] = tested on: HOP-62; experiment: Growth inhibition of human HOP62 cells after 48 hrs by SRB assay; format: functional; conditions: HOP-62, 48 h
[14] = tested on: HOP-92; experiment: Growth inhibition of human HOP92 cells after 48 hrs by SRB assay; format: functional; conditions: HOP-92, 48 h
[15] = tested on: NCI-H226; experiment: Growth inhibition of human NCI-H226 cells after 48 hrs by SRB assay; format: functional; conditions: NCI-H226, 48 h
[16] = tested on: NCI-H23; experiment: Growth inhibition of human NCI-H23 cells after 48 hrs by SRB assay; format: functional; conditions: NCI-H23, 48 h
[17] = tested on: NCI-H322M; experiment: Growth inhibition of human NCI-H322M cells after 48 hrs by SRB assay; format: functional
[18] = tested on: NCI-H460; experiment: Growth inhibition of human NCI-H460 cells after 48 hrs by SRB assay; format: functional; conditions: NCI-H460, 48 h
[19] = tested on: NCI-H522; experiment: Growth inhibition of human NCI-H522 cells after 48 hrs by SRB assay; format: functional; conditions: NCI-H522, 48 h
[20] = tested on: COLO 205; experiment: Growth inhibition of human COLO205 cells after 48 hrs by SRB assay; format: functional; conditions: COLO 205, 48 h
[21] = tested on: HCC 2998; experiment: Growth inhibition of human HCC2998 cells after 48 hrs by SRB assay; format: functional; conditions: HCC 2998, 48 h
[22] = tested on: HCT-116; experiment: Growth inhibition of human HCT116 cells after 48 hrs by SRB assay; format: functional; conditions: HCT-116, 48 h
[23] = tested on: HCT-15; experiment: Growth inhibition of human HCT15 cells after 48 hrs by SRB assay; format: functional; conditions: HCT-15, 48 h
[24] = tested on: KM12; experiment: Growth inhibition of human KM12 cells after 48 hrs by SRB assay; format: functional; conditions: KM12, 48 h
[25] = tested on: SW-620; experiment: Growth inhibition of human SW620 cells after 48 hrs by SRB assay; format: functional; conditions: SW-620, 48 h; in short: as §2
[26] = tested on: SF-268; experiment: Growth inhibition of human SF268 cells after 48 hrs by SRB assay; format: functional; conditions: SF-268, 48 h
In short: (§3)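 This is the NCI cell-line panel. Cells are exposed for 48 h to five concentrations in 10-fold serial dilution. Growth is read by the SRB protein assay, and GI₅₀ is calculated from log dose–response curves.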

[27] = tested on: SF-295; experiment: Growth inhibition of human SF295 cells after 48 hrs by SRB assay; format: functional; conditions: SF-295, 48 h; in short: as §3
[28] = tested on: SF-539; experiment: Growth inhibition of human SF539 cells after 48 hrs by SRB assay; format: functional; conditions: SF-539, 48 h; in short: as §2
[29] = tested on: SNB-19; experiment: Growth inhibition of human SNB19 cells after 48 hrs by SRB assay; format: functional; conditions: SNB-19, 48 h; in short: as §2
[30] = tested on: U-251; experiment: Growth inhibition of human U251 cells after 48 hrs by SRB assay; format: functional; conditions: U-251, 48 h; in short: as §2
[31] = tested on: LOX IMVI; experiment: Growth inhibition of human LOXIMVI cells after 48 hrs by SRB assay; format: functional; in short: as §3
[32] = tested on: Malme-3M; experiment: Growth inhibition of human MALME-3M cells after 48 hrs by SRB assay; format: functional; in short: as §3
[33] = tested on: M14; experiment: Growth inhibition of human M14 cells after 48 hrs by SRB assay; format: functional; conditions: M14, 48 h; in short: as §3

With `COc1ccc(/C=C/C(=O)c2cc(OC)c(OC)c(OC)c2)cc1B(O)O` the IC50 [1] was 900 nM, the IC50 [2] was 31000 nM and the inhibition [3] was 56%. For the same compound, the EC50 [4] was 16500 nM, the Activity [5] was “Active” and the GI50 [6] was 2390 nM. For the same compound, the GI50 [7] was 3460 nM, the GI50 [8] was 3600 nM and the GI50 [9] was 1120 nM. It also gave a GI50 [10] of 2180 nM, a GI50 [11] of 450 nM and a GI50 [12] of 1310 nM. It also gave a GI50 [13] of 98 nM, a GI50 [14] of 380 nM and a GI50 [15] of 4140 nM. For the same compound, the GI50 [16] was 140 nM, the GI50 [17] was 8440 nM and the GI50 [18] was 28 nM. For the same compound, the GI50 [19] was 200 nM, the GI50 [20] was 2200 nM and the GI50 [21] was 410 nM. The GI50 [22] was 370 nM, the GI50 [23] was < 10 nM and the GI50 [24] was 15400 nM. For the same compound, the GI50 [25] was 37 nM, the GI50 [26] was 800 nM and the GI50 [27] was 2730 nM. For the same compound, the GI50 [28] was 35 nM, the GI50 [29] was < 10 nM and the GI50 [30] was 25 nM. For the same compound, the GI50 [31] was 60 nM, the GI50 [32] was 5490 nM and the GI50 [33] was 1190 nM.
